Active and inactive are the calls of the source. The calls are words filed in the database; no cut-off is given here.
How the values were obtained:
Tyrosinase [1] = molecular target: T1, Tyrosinase (Agaricus bisporus, UniProt O42713); assay: Inhibition of Agaricus bisporus (mushroom) tyrosinase using L-DOPA as substrate by secondary plot analysis
T1 sequence (O42713 whole entry): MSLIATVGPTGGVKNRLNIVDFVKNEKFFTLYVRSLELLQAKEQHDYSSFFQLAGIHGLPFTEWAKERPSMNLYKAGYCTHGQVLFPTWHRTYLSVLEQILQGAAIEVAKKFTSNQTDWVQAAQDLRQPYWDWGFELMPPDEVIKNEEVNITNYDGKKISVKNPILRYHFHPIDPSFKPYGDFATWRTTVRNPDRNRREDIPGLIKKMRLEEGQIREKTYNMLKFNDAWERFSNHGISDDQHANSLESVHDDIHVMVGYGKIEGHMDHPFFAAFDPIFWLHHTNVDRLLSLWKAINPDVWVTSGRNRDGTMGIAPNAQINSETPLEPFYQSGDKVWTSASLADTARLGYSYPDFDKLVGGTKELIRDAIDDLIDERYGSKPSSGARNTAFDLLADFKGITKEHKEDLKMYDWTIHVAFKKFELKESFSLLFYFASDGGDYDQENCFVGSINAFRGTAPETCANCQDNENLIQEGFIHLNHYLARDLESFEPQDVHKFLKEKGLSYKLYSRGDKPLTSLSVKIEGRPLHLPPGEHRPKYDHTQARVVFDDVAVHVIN
Outline: (§1)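 L-DOPA oxidation by mushroom tyrosinase at 30 °C, pH 6.8, with inhibitor at 0, 50, 100, 150 and 200 μM, read at 475 nm. Inhibition type came from Lineweaver–Burk plots (1/v vs 1/[S]). K_IS came from a secondary plot of 1/V_m (or apparent K_m/V_m) against inhibitor concentration.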

[2] = molecular target: T2, Tyrosinase (Agaricus bisporus) (UniProt O42713); assay: Uncompetitive inhibition of Agaricus bisporus (mushroom) tyrosinase assessed as […] in Km and Vm without change in Km/Vm using L-DOPA as substrate by Line-weaver burk plot analysis; outline: as §1
T2 sequence (whole entry): T1 sequence (O42713 whole entry)

Tyrosinase [3] = molecular target: T1, Tyrosinase; assay: Inhibition of Agaricus bisporus (mushroom) tyrosinase-catalyzed oxidation of L-DOPA substrate by spectrophotometric analysis
Outline: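 Diphenolase activity of mushroom tyrosinase (6.67 μg/mL final) with 0.5 mM L-DOPA in 50 mM sodium phosphate pH 6.8, 30 °C. Inhibitors added from DMSO, 3.3% DMSO final; DMSO-only controls. Rate from slope of linear A475 progress curve. IC50 = concentration giving 50% activity loss.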

[4] = molecular target: T2, Tyrosinase (Agaricus bisporus); assay: Reversible inhibition of Agaricus bisporus (mushroom) tyrosinase assessed as remaining enzyme activity using L-DOPA as substrate by spectrophotometric analysis
Outline: (§2)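 Reversibility tested with L-DOPA as substrate in pH 6.8 phosphate buffer at 30 °C, with A475 read-out. Remaining activity was plotted against enzyme concentration at several inhibitor levels, with inhibitor series of 0–200, 0–100 or 0–80 μM. Lines through the origin were taken as reversible, and parallel lines not through the origin as irreversible.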

[5] = molecular target: T2, Tyrosinase (Agaricus bisporus); assay: Uncompetitive inhibition of Agaricus bisporus (mushroom) tyrosinase assessed as […] in Km and Vm without change in Km/Vm using L-DOPA as substrate at 50 uM by Line-weaver burk plot analysis; outline: as §1
[6] = molecular target: T2, Tyrosinase (Agaricus bisporus); assay: Irreversible inhibition of Agaricus bisporus (mushroom) tyrosinase assessed as remaining enzyme activity at >75 uM using L-DOPA as substrate by spectrophotometric analysis; outline: as §2
[7] = molecular target: T2, Tyrosinase (Agaricus bisporus); assay: Reversible inhibition of Agaricus bisporus (mushroom) tyrosinase assessed as remaining enzyme activity at <50 uM using L-DOPA as substrate by spectrophotometric analysis; outline: as §2
[8] = molecular target: T2, Tyrosinase (Agaricus bisporus); assay: Irreversible inhibition of Agaricus bisporus (mushroom) tyrosinase assessed as remaining enzyme activity using L-DOPA as substrate by spectrophotometric analysis; outline: as §2
Plutella xylostella [9] = assay: Downregulation of tyrosinase inactive precursor, PxPPO gene expression in newly molted second-instar larval stage of Plutella xylostella (diamondback moth) at 2.5 to 40 mg/ml after 72 hr by real-time quantitative PCR analysis; format: functional, organism-based
Outline: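 Compound in acetone, diluted to 2.5, 5, 20 and 40 mg/mL and spread on feed surface in wells. Larvae reared at 27 ± 2 °C, 70% humidity, 14:10 h light:dark. Whole-body PxPPO2 transcripts measured 72 h after treatment by real-time qPCR (95 °C 10 s; 45 cycles of 95 °C 5 s / 60 °C 20 s), with melting-curve check, normalized to GAPDH.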

Plutella xylostella [10] = assay: Insecticidal activity against second-instar larval stage of Plutella xylostella (diamondback moth) assessed as inhibition of insect development and molting at 40 mg/ml after 3 days (reference value: 0.95 cm); format: functional
Outline: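 Compound dissolved in acetone, diluted (2.5–40 mg/mL) and spread over feed surface. Larvae kept at 27 ± 2 °C, 70% humidity, 14:10 h light:dark photoperiod. Larval body length recorded after 3 days.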

Ki (Tyrosinase [1])	inhibition [2]	IC50 (Tyrosinase [3])	inhibition [4]	inhibition [5]	inhibition [6]	inhibition [7]	inhibition [8]	Structure (SMILES)	inhibition (Plutella xylostella [9])	Activity (Plutella xylostella [10])
135 µM	Active	316 µM	Active					CCCCCCCOC(=O)c1ccc(O)c(O)c1 [HEPTYL 3,4-DIHYDROXYBENZOATE]		
		129 µM		Active	Active	Active		CCCCCCCCOC(=O)c1ccc(O)c(O)c1 [OCTYL 3,4-DIHYDROXYBENZOATE]		
		81 µM					Active	CCCCCCCCCOC(=O)c1ccc(O)c(O)c1 [NONYL 3,4-DIHYDROXYBENZOATE]		
389 µM		910 µM	Active	Active				CCCCCCOC(=O)c1ccc(O)c(O)c1 [HEXYL 3,4-DIHYDROXYBENZOATE]	Active	0.3 cm

— ChEMBL document CHEMBL3045646, “Synthesis and antityrosinase activities of alkyl 3,4-dihydroxybenzoates” (J Agric Food Chem, 2011)
